Experimental findings from ChEMBL document CHEMBL1250551, “Improvement of water-solubility of biarylcarboxylic acid peroxisome proliferator-activated receptor (PPAR) δ-selective partial agonists by disruption of molecular planarity/symmetry” (Bioorg Med Chem, 2010) are described below.

Values after ≈ are worked out from the molar mass of the structure shown.

Data set [1] deals with T1, Peroxisome proliferator-activated receptor delta (Homo sapiens, UniProt Q03181).
T1 sequence (Q03181 whole entry): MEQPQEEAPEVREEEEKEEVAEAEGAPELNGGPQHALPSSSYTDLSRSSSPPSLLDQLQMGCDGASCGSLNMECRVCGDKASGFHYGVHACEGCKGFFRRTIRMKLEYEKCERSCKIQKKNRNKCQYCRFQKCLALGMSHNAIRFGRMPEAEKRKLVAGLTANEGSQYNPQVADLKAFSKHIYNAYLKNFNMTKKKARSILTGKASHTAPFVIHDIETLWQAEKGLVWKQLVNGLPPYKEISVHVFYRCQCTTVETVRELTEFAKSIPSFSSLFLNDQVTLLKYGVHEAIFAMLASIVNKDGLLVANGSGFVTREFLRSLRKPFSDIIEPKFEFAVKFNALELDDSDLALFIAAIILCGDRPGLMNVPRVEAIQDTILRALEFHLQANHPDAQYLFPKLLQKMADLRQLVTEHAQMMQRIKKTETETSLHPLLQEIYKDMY
Description: Partial agonist activity at human recombinant PPARdelta LBD expressed in HEK293 cells co-transfected with Gal4 assessed as beta-galactosidase activity at 1 uM by luciferase based transactivation assay. The data set is classed as functional, cell-based. In outline:
(§1)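 GAL4-hPPAR LBD fusion transactivation: cells co-transfected with CMX-GAL4N-hPPAR LBD receptor plasmid, TK-MH100x4-LUC reporter and CMX β-galactosidase normalization plasmid. Positive controls (fenofibric acid for PPARα; ciglitazone 100 nM for PPARγ) and test compounds added 6 h later; overnight incubation. Luminescence read after luciferin addition; β-galactosidase absorbance at 405 nm used for normalization.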

The target of data set [2] is T2, Peroxisome proliferator-activated receptor gamma (Homo sapiens, UniProt P37231).
T2 sequence (P37231 whole entry): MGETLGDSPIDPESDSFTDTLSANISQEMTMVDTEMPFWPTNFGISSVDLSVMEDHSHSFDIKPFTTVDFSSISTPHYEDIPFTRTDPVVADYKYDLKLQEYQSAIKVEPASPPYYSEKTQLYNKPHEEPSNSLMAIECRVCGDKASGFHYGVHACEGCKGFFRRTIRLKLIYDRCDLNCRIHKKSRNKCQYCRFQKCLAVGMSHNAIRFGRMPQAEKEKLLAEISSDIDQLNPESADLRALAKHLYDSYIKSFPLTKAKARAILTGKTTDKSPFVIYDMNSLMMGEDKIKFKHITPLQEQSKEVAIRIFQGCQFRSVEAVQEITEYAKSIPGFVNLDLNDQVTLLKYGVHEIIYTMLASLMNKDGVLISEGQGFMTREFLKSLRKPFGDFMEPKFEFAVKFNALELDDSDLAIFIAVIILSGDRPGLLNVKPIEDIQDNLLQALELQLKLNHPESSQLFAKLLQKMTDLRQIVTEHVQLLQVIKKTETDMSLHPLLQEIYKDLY
Description: Partial agonist activity at human recombinant PPARgamma LBD expressed in HEK293 cells co-transfected with Gal4 assessed as beta-galactosidase activity at 1 uM by luciferase based transactivation assay. The class given is functional, cell-based.

Data set [3] concerns the target T3, Peroxisome proliferator-activated receptor alpha (Homo sapiens, UniProt Q07869).
T3 sequence (Q07869 whole entry): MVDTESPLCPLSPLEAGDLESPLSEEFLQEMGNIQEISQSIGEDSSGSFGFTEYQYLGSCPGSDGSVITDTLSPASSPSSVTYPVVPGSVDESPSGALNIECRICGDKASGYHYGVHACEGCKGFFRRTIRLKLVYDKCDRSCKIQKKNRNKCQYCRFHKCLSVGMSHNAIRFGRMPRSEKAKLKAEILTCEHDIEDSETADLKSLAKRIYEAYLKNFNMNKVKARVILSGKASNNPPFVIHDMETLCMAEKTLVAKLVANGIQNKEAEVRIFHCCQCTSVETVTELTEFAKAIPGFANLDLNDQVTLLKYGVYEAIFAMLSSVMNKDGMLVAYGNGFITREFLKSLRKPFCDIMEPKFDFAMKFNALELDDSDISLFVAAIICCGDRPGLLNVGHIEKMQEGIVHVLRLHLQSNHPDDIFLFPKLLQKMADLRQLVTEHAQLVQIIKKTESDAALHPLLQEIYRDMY
Nature of the data set: Partial agonist activity at human recombinant PPARalpha LBD expressed in HEK293 cells co-transfected with Gal4 assessed as beta-galactosidase activity at 1 uM by luciferase based transactivation assay. The data set is classed as functional, cell-based. In outline:
as §1

Data set [4] is described as follows: Thermodynamic aqueous solubility of the compound in 1:15 M of 50% EtOH and phosphate buffer at pH 7.4. The class given is physicochemical. The following applies: for solubility thermodynamic: 50% EtOH and phosphate buffer; for solubility: buffer. In outline:
(§2)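 Thermodynamic solubility: about 1 mg solid ground in agate mortar, suspended in 1.0 mL of either 1:15 M phosphate buffer pH 7.4 or an equal-volume mix of that buffer with EtOH. Shaken 48 h at 25 °C, filtered (0.22 µm), filtrate diluted in DMF and quantified by reversed-phase HPLC-UV (262–295 nm) against a calibration curve, corrected for dilution.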

A short description of data set [5]: Thermodynamic aqueous solubility of the compound in phosphate buffer at pH 7.4. The data set is classed as physicochemical. In outline:
as §2

For data set [6], the target named is T3, Peroxisome proliferator-activated receptor alpha. Description: Partial agonist activity at human recombinant PPARalpha LBD expressed in HEK293 cells co-transfected with Gal4 assessed as beta-galactosidase activity by luciferase based transactivation assay. The class given is functional, cell-based. In outline: as §1
Data set [7] addresses T1, Peroxisome proliferator-activated receptor delta. Nature of the data set: Partial agonist activity at human recombinant PPARdelta LBD expressed in HEK293 cells co-transfected with Gal4 assessed as beta-galactosidase activity by luciferase based transactivation assay. The class given is functional, cell-based.
Data set [8] has as its target T4, Peroxisome proliferator-activated receptor alpha (Homo sapiens) (UniProt Q07869).
T4 sequence (whole entry): T3 sequence (Q07869 whole entry)
Description: Partial agonist activity at human recombinant PPARalpha LBD expressed in HEK293 cells co-transfected with Gal4 assessed as beta-galactosidase activity by luciferase based transactivation assay relative to fenofibric acid. The class given is functional, cell-based. In outline: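 GAL4-based reporter system analogous to the PPARδ assay, using a GAL4 DNA-binding domain–PPARα LBD chimera, TK-MH100x4-LUC reporter and CMX β-galactosidase for normalization. Positive control and test compounds were added 6 h after the preceding step and incubated overnight. Luciferase luminescence was read after luciferin addition, and β-galactosidase by absorbance at 405 nm. Efficacy was expressed relative to fenofibric acid.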

What is called EC50 is the midpoint of the concentration-response curve. Regarding `COCCOc1ccc(-c2ccc(C(=O)O)cc2)cc1CNC(=O)c1ccc(C(F)(F)F)cc1F`, in data set [1], the EC50 entry is reported as “Not Active”.

With `CCCCOc1ccc(-c2ccc(C(=O)O)nc2)cc1CNC(=O)c1ccc(C(F)(F)F)cc1F`, the EC50 result in data set [2] and in data set [3] was “Not Active” each time.

One may read the solubility (thermodynamic) as the concentration in solution at equilibrium with solid. For the compound `CCCCOc1ccc(-c2ccc(C(=O)O)cc2)cc1CNC(=O)c1ccc(C(F)(F)F)cc1F`, the EC50 result in data set [2] is “Not Active”. Also, the thermodynamic solubility in data set [4] was 375 µg/mL (≈ 766 µM); in data set [5] it was below 1 µg/mL.

For the compound `CCCCOc1ccc(-c2ccc(C(=O)O)o2)cc1CNC(=O)c1ccc(C(F)(F)F)cc1F`, the EC50 entry in data set [2] and in data set [3] was “Not Active” each time.

In general, solubility refers to the dissolved amount per volume that the medium holds. Read a low solubility as a poorly soluble substance. In the case of `CCCCOc1ccc(-c2cncc(C(=O)O)c2)cc1CNC(=O)c1ccc(C(F)(F)F)cc1F`, the EC50 entry in data set [2] is “Not Active”; in data set [6] it was 4000 nM; in data set [7] it was 220 nM. In data set [4], the solubility amounted to 9030 µg/mL (≈ 18400 µM). Also, the solubility (thermodynamic) in data set [5] stood at 7.62 µg/mL (≈ 15.5 µM).

Consider `CCCC(=O)Oc1ccc(-c2ccc(C(=O)O)cc2)cc1CNC(=O)c1ccc(C(F)(F)F)cc1F`, for which, in data set [1], the EC50 result is listed as “Not Active”.

As for `O=C(O)c1ccc(-c2ccc(OCCCO)c(CNC(=O)c3ccc(C(F)(F)F)cc3F)c2)cc1`, the EC50 entry in data set [1] is “Not Active”.

`CCCCOc1ccc(-c2c(F)ccc(C(=O)O)c2F)cc1CNC(=O)c1ccc(C(F)(F)F)cc1F`: the EC50 result is “Not Active” in data set [2], 5.7 nM in data set [7] and “Not Active” in data set [3]. In addition, the solubility in data set [4] amounted to 10400 µg/mL (≈ 19800 µM). The compound further registered a solubility (thermodynamic) in data set [5] of 21.7 µg/mL (≈ 41.3 µM).

In the case of `CCCCOc1ccc(-c2cccc(C(=O)O)c2)cc1CNC(=O)c1ccc(C(F)(F)F)cc1F`, the EC50 result in data set [2] is “Not Active”. Besides, the solubility in data set [4] turned out to be 1350 µg/mL (≈ 2760 µM). Besides, the solubility (thermodynamic) in data set [5] is below 1 µg/mL.

As for `CCCCOc1ccc(-c2ccc(C(=O)O)cc2C)cc1CNC(=O)c1ccc(C(F)(F)F)cc1F`, the values for the solubility (thermodynamic) in data set [4] and in data set [5] were 985 µg/mL (≈ 1960 µM) and below 1 µg/mL, respectively. The concentration for a half-maximal effect (EC50) entry in data set [3] is “Not Active”.

As for `CCCCOc1ccc(-c2ccc(C(=O)O)cn2)cc1CNC(=O)c1ccc(C(F)(F)F)cc1F`, the EC50 result in data set [2] and in data set [3] was “Not Active” throughout.

With `CCCCOc1ccc(-c2ccc(C(=O)O)cc2F)cc1CNC(=O)c1ccc(C(F)(F)F)cc1F`, the EC50 result in data set [2] and in data set [3] was “Not Active” in each case. For the same compound, the thermodynamic solubility in data set [4] was 3220 µg/mL (≈ 6350 µM); in data set [5], below 1 µg/mL.

On to `CCCCOc1ccc(-c2cccc(C(=O)O)c2C)cc1CNC(=O)c1ccc(C(F)(F)F)cc1F`, for which, in data set [2], the EC50 entry was “Not Active”. The thermodynamic solubility is 9950 µg/mL (≈ 19800 µM) in data set [4] and below 1 µg/mL in data set [5].

With `CCCCOc1ccc(-c2c(C)ncc(C(=O)O)c2C)cc1CNC(=O)c1ccc(C(F)(F)F)cc1F`, the concentration giving a half-maximal response (EC50) entry in data set [2] is “Not Active”; in data set [6], 4200 nM; in data set [7], 76 nM. The Efficacy in data set [8] came out at 100%. Further, the solubility (thermodynamic) stood at 17700 µg/mL (≈ 34100 µM) in data set [4] and 2700 µg/mL (≈ 5210 µM) in data set [5].
